Measurements as given in ChEMBL document CHEMBL1240411, “Synthesis and evaluation of anti-Toxoplasma gondii and antimicrobial activities of thiosemicarbazides, 4-thiazolidinones and 1,3,4-thiadiazoles” (Eur J Med Chem, 2010).
Values after ≈ are worked out from the molar mass of the structure shown.

Assays:
[1] = Cytotoxicity against african green monkey Vero cells infected with tachyzoites of Toxoplasma gondii RH after 24 hrs; assay type: cell-based; conditions: chlorocebus sabaeus, read-out: LD50
How it was run: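 Vero cells were infected with RH tachyzoites (10:1, 1 h), washed and incubated 24 h. They were then exposed 24 h to compound over 0.01–10 mM, in triplicate. Viability was scored by trypan blue exclusion, and LD50 was obtained by non-linear regression.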

Toxoplasma gondii [2] = assay: Antimicrobial activity against tachyzoites of Toxoplasma gondii RH infected in Vero cells assessed as reduction of infected cells at 10 mM after 24 hrs relative to control; assay type: functional; design: scale not given: the % may be the effect or the level left
How it was run: (§1)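 T. gondii RH tachyzoites were taken from mouse intraperitoneal passage. Vero cells were infected at 10:1 parasite:host for 1 h, PBS-washed, then held 24 h at 37 °C in medium 199 + 5% FCS. Compound exposure was 24 h at 37 °C. Cells were Bouin-fixed, Giemsa-stained and light-microscopy scored (≥400 cells) for % infected cells. Student's t-test, P<0.05. 13 assays in triplicate.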

Toxoplasma gondii [3] = assay: Antimicrobial activity against tachyzoites of Toxoplasma gondii RH infected in Vero cells assessed as reduction of infected cells after 24 hrs; assay type: functional; conditions: read-out: LD50 (the source's name)
How it was run: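 RH tachyzoites came from intraperitoneal passage in Swiss mice, harvested at 48 h. Vero cells were infected at a 10:1 parasite:host ratio for 1 h, washed with PBS and grown 24 h at 37 °C in medium 199 with 5% FCS. Compounds were then added at 0.1, 1 and 10 mM for 24 h. Cells were Bouin-fixed and Giemsa-stained, and at least 400 cells were counted by light microscopy. Mean ± SD, n = 3; Student's t-test.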

[4] = Cytotoxicity against african green monkey Vero cells after 24 hrs; assay type: cell-based; conditions: chlorocebus sabaeus, read-out: LD50
Toxoplasma gondii [5] = assay: Antimicrobial activity against tachyzoites of Toxoplasma gondii RH infected in Vero cells assessed as reduction of infected cells at 1 mM after 24 hrs relative to control; assay type: functional; design: scale not given: the % may be the effect or the level left; how it was run: as §1
Toxoplasma gondii [6] = assay: Antimicrobial activity against tachyzoites of Toxoplasma gondii RH infected in Vero cells assessed as reduction of infected cells at 0.1 mM after 24 hrs relative to control; assay type: functional; design: scale not given: the % may be the effect or the level left; how it was run: as §1
Staphylococcus aureus [7] = assay: Antibacterial activity against Staphylococcus aureus UFPEDA 02 after 24 to 48 hrs by serial dilution method; assay type: functional
Bacillus subtilis [8] = assay: Antibacterial activity against Bacillus subtilis UFPEDA 16 after 24 to 48 hrs by serial dilution method; assay type: functional
Staphylococcus aureus [9] = assay: Antibacterial activity against Staphylococcus aureus UFPEDA 02 by disc diffusion method; assay type: functional
How it was run: (§2)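 Disc diffusion: discs holding known amounts of agent were laid on agar seeded with a standardized microbial suspension. DMSO discs (CH₂Cl₂ for ketoconazole tests) served as negative controls. Read-out was mean zone of inhibition (mm). Run in triplicate, repeated if results differed.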

Bacillus subtilis [10] = assay: Antibacterial activity against Bacillus subtilis UFPEDA 16 by disc diffusion method; assay type: functional; how it was run: as §2
Aspergillus niger [11] = assay: Antifungal activity against Aspergillus niger UFPEDA 2003 by disc diffusion method; assay type: functional; how it was run: as §2
Candida [12] = assay: Antifungal activity against Candida sp. UFPEDA 2224 after 24 to 48 hrs by serial dilution method; assay type: functional
How it was run: (§3)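 Only compounds giving a disc-diffusion mean inhibition zone of at least 18 mm were carried to MIC. Nistatin and ketoconazole served as antifungal references.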

Candida albicans [13] = assay: Antifungal activity against Candida albicans UFPEDA 1007 after 24 to 48 hrs by serial dilution method; assay type: functional; how it was run: as §3
Aspergillus niger [14] = assay: Antifungal activity against Aspergillus niger UFPEDA 2003 after 24 to 48 hrs by serial dilution method; assay type: functional; how it was run: as §3
[15] = test system: Mycolicibacterium smegmatis; assay: Antibacterial activity against Mycobacterium smegmatis UFPEDA 71 by disc diffusion method; assay type: functional; how it was run: as §2
[16] = test system: Mycolicibacterium smegmatis; assay: Antibacterial activity against Mycobacterium smegmatis UFPEDA 71 after 24 to 48 hrs by serial dilution method; assay type: functional
Candida [17] = assay: Antifungal activity against Candida sp. UFPEDA 2224 by disc diffusion method; assay type: functional; how it was run: as §2
Candida albicans [18] = assay: Antifungal activity against Candida albicans UFPEDA 1007 by disc diffusion method; assay type: functional; how it was run: as §2
Escherichia coli [19] = assay: Antibacterial activity against Escherichia coli UFPEDA 224 by disc diffusion method; assay type: functional; how it was run: as §2
Escherichia coli [20] = assay: Antibacterial activity against Escherichia coli UFPEDA 224 after 24 to 48 hrs by serial dilution method; assay type: functional

| Compound | CC50 at 24 h [1] [µM] | Activity (Toxoplasma gondii [2]) [%] | LC50 (Toxoplasma gondii [3]) [µM] | CC50 at 24 h [4] [µM] | Activity (Toxoplasma gondii [5]) [%] | Activity (Toxoplasma gondii [6]) [%] | MIC (Staphylococcus aureus [7]) [µg/mL] | MIC (Bacillus subtilis [8]) [µg/mL] | other results |
| --- | --- | --- | --- | --- | --- | --- | --- | --- | --- |
| COc1ccc(Nc2nnc(-c3nc[nH]c3C)s2)cc1 | 100 | 0 | 50 | > 10000 | 14 | 28 |  |  |  |
| O=C(N[C@H](CO)[C@H](O)c1ccc([N+](=O)[O-])cc1)C(Cl)Cl [CHLORAMPHENICOL] |  |  |  |  |  |  | 35 (≈ 108 µM) | 30 (≈ 92.8 µM) |  |
| Cc1[nH]cnc1C(=O)N/N=C1\SC(CC(=O)O)C(=O)N1c1ccccc1 (stereo not drawn) | 5000 | 0 | 1500 | 5000 | 42 | 69 | 250 (≈ 670 µM) | 270 (≈ 723 µM) | inhibition zone (IZ) (Staphylococcus aureus [9]): 19 mm; inhibition zone (IZ) (Bacillus subtilis [10]): 27 mm |
| COc1ccc(NC(=S)NNC(=O)c2nc[nH]c2C)cc1 | 70 | 0 | 60 | 1000 | 12 | 22 | 210 (≈ 688 µM) | 160 (≈ 524 µM) | inhibition zone (IZ) (Staphylococcus aureus [9]): 19 mm; inhibition zone (IZ) (Bacillus subtilis [10]): 22 mm |
| Cc1[nH]cnc1C(=O)NNC(=S)Nc1ccccc1 | 50 | 0 | 50 | 1000 | 6 | 18 | 190 (≈ 690 µM) | 140 (≈ 508 µM) | inhibition zone (IZ) (Staphylococcus aureus [9]): 18 mm; inhibition zone (IZ) (Bacillus subtilis [10]): 27 mm |
| COc1ccc(N2C(=O)C(CC(=O)O)S/C2=N\NC(=O)c2nc[nH]c2C)cc1 (stereo not drawn) | 1000 | 0 | 500 | 5000 | 17 | 73 |  |  |  |
| Cc1[nH]cnc1C(=O)N/N=C1\SC(CC(=O)O)C(=O)N1c1ccc(F)cc1 (stereo not drawn) | 1000 | 0 | 100 | 5000 | 22 | 59 |  |  | inhibition zone (IZ) (Aspergillus niger [11]): 18 mm |
| NYSTATIN |  |  |  |  |  |  |  |  | MIC (Candida [12]): 50 µg/mL; MIC (Candida albicans [13]): 50 µg/mL; MIC (Aspergillus niger [14]): 50 µg/mL |
| Cc1[nH]cnc1-c1nnc(Nc2ccc(F)cc2)s1 | 70 | 3 | 50 | > 10000 | 6 | 22 |  |  |  |
| Cc1[nH]cnc1C(=O)NNC(=S)Nc1ccc(Cl)cc1 | 60 | 1 | 60 | > 10000 | 8 | 11 | 190 (≈ 613 µM) | 130 (≈ 420 µM) | inhibition zone (IZ) (Staphylococcus aureus [9]): 25 mm; inhibition zone (IZ) (Bacillus subtilis [10]): 29 mm; inhibition zone (IZ) [15]: 21 mm; MIC [16]: 150 µg/mL (≈ 484 µM) |
| Cc1[nH]cnc1C(=O)N/N=C1\SC(CC(=O)O)C(=O)N1c1ccc(Cl)cc1 (stereo not drawn) | 1000 | 0.19 | 1500 | > 10000 | 51 | 63 |  |  | inhibition zone (IZ) (Candida [17]): 20 mm; MIC (Candida [12]): 300 µg/mL (≈ 736 µM); MIC (Candida albicans [13]): 280 µg/mL (≈ 687 µM); inhibition zone (IZ) (Candida albicans [18]): 20 mm |
| CC(=O)N1CCN(c2ccc(OCC3COC(Cn4ccnc4)(c4ccc(Cl)cc4Cl)O3)cc2)CC1 (stereo not drawn) [KETOCONAZOLE] |  |  |  |  |  |  |  |  | MIC (Candida [12]): 40 µg/mL (≈ 75.3 µM); MIC (Candida albicans [13]): 25 µg/mL (≈ 47 µM) |
| NC(=O)NO [HYDROXYUREA] | > 10000 | 1 | 500 | > 10000 | 4 | 53 |  |  |  |
| CO[C@H]1/C=C/O[C@@]2(C)Oc3c(C)c(O)c4c(O)c(c(/C=N/N5CCN(C)CC5)c(O)c4c3C2=O)NC(=O)/C(C)=C\C=C\[C@H](C)[C@H](O)[C@@H](C)[C@@H](O)[C@@H](C)[C@H](OC(C)=O)[C@@H]1C [RIFAMPIN] |  |  |  |  |  |  |  |  | MIC [16]: 55 µg/mL (≈ 66.8 µM) |
| Cc1[nH]cnc1-c1nnc(Nc2ccc(Cl)cc2)s1 | 80 | 1 | 50 | > 10000 | 8 | 12 |  |  |  |
| Cc1[nH]cnc1-c1nnc(Nc2ccccc2)s1 | 600 | 0.36 | 50 | > 10000 | 10 | 13 |  |  |  |
| Nc1ccc(S(=O)(=O)Nc2ncccn2)cc1 [SULFADIAZINE] | > 10000 | 36 | 6000 | > 10000 | 48 | 64 |  |  |  |
| Cc1[nH]cnc1C(=O)NNC(=S)Nc1ccc(F)cc1 | 60 | 0 | 50 | 10000 | 8 | 14 | 190 (≈ 648 µM) | 130 (≈ 443 µM) | inhibition zone (IZ) (Staphylococcus aureus [9]): 20 mm; inhibition zone (IZ) (Escherichia coli [19]): 21 mm; inhibition zone (IZ) (Bacillus subtilis [10]): 28 mm; inhibition zone (IZ) [15]: 20 mm; MIC (Escherichia coli [20]): 250 µg/mL (≈ 852 µM); MIC [16]: 160 µg/mL (≈ 545 µM) |
